Reference: ChEMBL document CHEMBL1833958, “Anti-AIDS agents 87. New bio-isosteric dicamphanoyl-dihydropyranochromone (DCP) and dicamphanoyl-khellactone (DCK) analogues with potent anti-HIV activity” (Bioorg Med Chem Lett, 2011)
pEC50: −log10 of the molar value.

Tests used:
[1] = Therapeutic index, ratio of CC50 for human TZM-bl cells to EC50 for HIV1 NL4-3; type: cell-based; settings: read-out: Ratio CC50/EC50
Method in brief: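 TI calculated as CC50 (uninfected TZM-bl growth inhibition) divided by EC50 (NL4-3 replication inhibition in TZM-bl luciferase reporter assay).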

[2] = Cytotoxicity against human TZM-bl cells assessed as inhibition of cell growth; type: cell-based
Method in brief: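 Uninfected TZM-bl cells exposed to test samples. CC50 is the concentration inhibiting cell growth by 50%.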

[3] = test system: Human immunodeficiency virus 1; experiment: Antiviral activity against Human immunodeficiency virus 1 NL4-3 infected in human TZM-bl cells assessed as inhibition of viral replication after 48 hrs by luciferase reporter gene assay; type: functional, organism-based; settings: Human immunodeficiency virus 1, NL4-3, TZM-bl
Method in brief: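 Single-round infection of TZM-bl cells with HIV-1 NL4-3 at 200 TCID50, mixed with test samples at eight four-fold serial dilutions in growth medium. After 48 h, medium is removed and luciferase reagent added. Luminescence is then read. EC50 is the concentration giving 50% reduction in RLU versus virus control wells, after background RLU subtraction.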

SMILES | selectivity ratio [1] | CC50 [2] [nM] | pEC50 [3]
CCc1cc(=O)c2ccc3c(c2o1)[C@@H](OC(=O)C12CCC(C)(C(=O)O1)C2(C)C)[C@@H](OC(=O)C12CCC(C)(C(=O)O1)C2(C)C)C(C)(C)O3 (stereo partly drawn) | 119 | – | –
CCc1cc(=O)c2ccc3c(c2o1)[C@@H](OC(=O)C12CCC(C)(C(=O)O1)C2(C)C)[C@@H](OC(=O)C12CCC(C)(C(=O)O1)C2(C)C)C(C)(C)S3 (stereo partly drawn) | 100 | 5400 | 7.27
Cc1cc(=O)oc2c3c(ccc12)SC(C)(C)[C@H](OC(=O)[C@@]12CC[C@@](C)(C(=O)O1)C2(C)C)[C@@H]3OC(=O)[C@@]12CC[C@@](C)(C(=O)O1)C2(C)C | > 238 | – | 6.89
CCc1cc(=O)c2ccc3c(c2o1)[C@@H](OC(=O)C12CCC(C)(C(=O)O1)C2(C)C)[C@@H](OC(=O)C12CCC(C)(C(=O)O1)C2(C)C)[C@H](C)S3 (stereo partly drawn) | 48 | 1840 | 7.42
CCc1cc(=O)c2ccc3c(c2o1)[C@H](OC(=O)C12CCC(C)(C(=O)O1)C2(C)C)[C@H](OC(=O)C12CCC(C)(C(=O)O1)C2(C)C)[C@@H](C)S3 (stereo partly drawn) | 20.8 | 3830 | 6.74
CCc1cc(=O)c2ccc3c(c2o1)[C@@H](OC(=O)C12CCC(C)(C(=O)O1)C2(C)C)[C@@H](OC(=O)C12CCC(C)(C(=O)O1)C2(C)C)[C@H](C)O3 (stereo partly drawn) | 153 | 4550 | 7.52
Cc1cc(=O)oc2c3c(ccc12)SC(C)(C)[C@@H](OC(=O)[C@@]12CC[C@@](C)(C(=O)O1)C2(C)C)[C@H]3OC(=O)[C@@]12CC[C@@](C)(C(=O)O1)C2(C)C | > 3.6 | > 30600 | 5.07
